Experiments:
[1] = tested on: EBC-1; assay: Antiproliferative activity against human EBC1 cells after 72 hrs by Alamarblue assay; settings: EBC-1, 72 h
[2] = tested on: MKN-45; assay: Antiproliferative activity against human MKN45 cells after 72 hrs by Alamarblue assay; settings: MKN-45, 72 h
[3] = tested on: NCI-H460; assay: Antiproliferative activity against human NCI-H460 cells after 72 hrs by Alamarblue assay; format: functional, cell-based; settings: NCI-H460, 72 h
Procedure, shortened: (§1)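 Cells were seeded in medium with 10% FBS at 37 °C and 5% CO2. After 24 h the medium was switched to serum-free medium containing 0.04% BSA, and cells were exposed to compound for 72 h. AlamarBlue was then added for 1–4 h at 37 °C in the dark, and fluorescence was read at ex 570 / em 585 nm. IC50 was obtained by nonlinear regression fitting.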

[4] = tested on: PC-3; assay: Antiproliferative activity against human PC3 cells after 72 hrs by Alamarblue assay; format: functional, cell-based; settings: PC-3, 72 h; procedure, shortened: as §1
[5] = tested on: COLO 205; assay: Antiproliferative activity against human COLO205 cells after 72 hrs by Alamarblue assay; format: functional, cell-based; settings: COLO 205, 72 h; procedure, shortened: as §1
[6] = tested on: A549; assay: Antiproliferative activity against human A549 cells after 72 hrs by Alamarblue assay relative to control; settings: A549, 72 h
[7] = tested on: HCT-116; assay: Antiproliferative activity against human HCT116 cells after 72 hrs by Alamarblue assay relative to control; settings: HCT-116, 72 h
[8] = tested on: MCF7; assay: Antiproliferative activity against human MCF7 cells after 72 hrs by Alamarblue assay relative to control; settings: MCF7, 72 h
[9] = tested on: SGC-7901; assay: Antiproliferative activity against human SGC7901 cells after 72 hrs by Alamarblue assay relative to control; settings: SGC-7901, 72 h
[10] = tested on: A549; assay: Antiproliferative activity against human A549 cells at 10 uM after 72 hrs by Alamarblue assay relative to control; format: functional; settings: A549, 72 h, read-out: GI
Procedure, shortened: (§2)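 Single-concentration screen in cells kept at 37 °C and 5% CO2. Cells were plated in 10% FBS medium, then moved after 24 h to serum-free medium with 0.04% BSA. Compound exposure lasted 72 h. AlamarBlue was added for 1–4 h at 37 °C protected from light, and fluorescence was measured at ex 570 / em 585 nm.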

[11] = tested on: HCT-116; assay: Antiproliferative activity against human HCT116 cells at 10 uM after 72 hrs by Alamarblue assay relative to control; format: functional; settings: HCT-116, 72 h, read-out: GI; procedure, shortened: as §2
[12] = tested on: MCF7; assay: Antiproliferative activity against human MCF7 cells at 10 uM after 72 hrs by Alamarblue assay relative to control; format: functional; settings: MCF7, 72 h, read-out: GI; procedure, shortened: as §2
[13] = tested on: PC-3; assay: Antiproliferative activity against human PC3 cells at 10 uM after 72 hrs by Alamarblue assay relative to control; format: functional; settings: PC-3, 72 h, read-out: GI; procedure, shortened: as §2
[14] = tested on: SGC-7901; assay: Antiproliferative activity against human SGC7901 cells at 10 uM after 72 hrs by Alamarblue assay relative to control; format: functional; settings: SGC-7901, 72 h, read-out: GI; procedure, shortened: as §2
[15] = target: Hepatocyte growth factor receptor (Homo sapiens, UniProt P08581); assay: Inhibition of human GST-tagged c-MET using KKKSPGEYVNIEFG as substrate preincubated for 20 mins followed by [gamma-33P]ATP addition and measured after 2 hrs by filter-binding assay
[16] = target: Vascular endothelial growth factor receptor 2 (Homo sapiens, UniProt P35968); assay: Inhibition of KDR (unknown origin)
[17] = target: Serine/threonine-protein kinase B-raf (Homo sapiens) (UniProt P15056); assay: Inhibition of B-raf (unknown origin) at 50 uM
Serine/threonine-protein kinase B-raf (Homo sapiens), sequence (P15056 whole entry): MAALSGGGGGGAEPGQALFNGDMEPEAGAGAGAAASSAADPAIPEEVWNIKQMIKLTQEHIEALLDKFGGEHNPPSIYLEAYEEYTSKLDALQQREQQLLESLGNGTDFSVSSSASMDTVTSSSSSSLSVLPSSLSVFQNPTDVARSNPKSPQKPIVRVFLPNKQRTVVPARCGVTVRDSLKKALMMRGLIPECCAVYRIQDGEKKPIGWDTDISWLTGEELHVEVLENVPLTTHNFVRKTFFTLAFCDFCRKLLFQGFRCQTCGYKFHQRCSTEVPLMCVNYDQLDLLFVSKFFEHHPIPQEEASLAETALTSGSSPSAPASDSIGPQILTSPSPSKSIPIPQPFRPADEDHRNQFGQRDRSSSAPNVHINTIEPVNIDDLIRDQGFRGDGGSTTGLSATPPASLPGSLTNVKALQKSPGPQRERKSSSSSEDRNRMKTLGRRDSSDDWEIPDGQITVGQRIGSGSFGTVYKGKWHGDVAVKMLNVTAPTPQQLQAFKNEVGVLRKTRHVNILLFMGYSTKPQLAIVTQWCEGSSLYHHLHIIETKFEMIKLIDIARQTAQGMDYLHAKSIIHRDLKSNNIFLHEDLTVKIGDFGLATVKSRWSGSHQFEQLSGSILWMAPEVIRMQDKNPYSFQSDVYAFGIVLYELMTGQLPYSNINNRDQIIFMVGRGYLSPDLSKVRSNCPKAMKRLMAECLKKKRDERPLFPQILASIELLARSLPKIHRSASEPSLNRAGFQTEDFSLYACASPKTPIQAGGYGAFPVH

Vascular endothelial growth factor receptor 2, sequence (P35968 whole entry): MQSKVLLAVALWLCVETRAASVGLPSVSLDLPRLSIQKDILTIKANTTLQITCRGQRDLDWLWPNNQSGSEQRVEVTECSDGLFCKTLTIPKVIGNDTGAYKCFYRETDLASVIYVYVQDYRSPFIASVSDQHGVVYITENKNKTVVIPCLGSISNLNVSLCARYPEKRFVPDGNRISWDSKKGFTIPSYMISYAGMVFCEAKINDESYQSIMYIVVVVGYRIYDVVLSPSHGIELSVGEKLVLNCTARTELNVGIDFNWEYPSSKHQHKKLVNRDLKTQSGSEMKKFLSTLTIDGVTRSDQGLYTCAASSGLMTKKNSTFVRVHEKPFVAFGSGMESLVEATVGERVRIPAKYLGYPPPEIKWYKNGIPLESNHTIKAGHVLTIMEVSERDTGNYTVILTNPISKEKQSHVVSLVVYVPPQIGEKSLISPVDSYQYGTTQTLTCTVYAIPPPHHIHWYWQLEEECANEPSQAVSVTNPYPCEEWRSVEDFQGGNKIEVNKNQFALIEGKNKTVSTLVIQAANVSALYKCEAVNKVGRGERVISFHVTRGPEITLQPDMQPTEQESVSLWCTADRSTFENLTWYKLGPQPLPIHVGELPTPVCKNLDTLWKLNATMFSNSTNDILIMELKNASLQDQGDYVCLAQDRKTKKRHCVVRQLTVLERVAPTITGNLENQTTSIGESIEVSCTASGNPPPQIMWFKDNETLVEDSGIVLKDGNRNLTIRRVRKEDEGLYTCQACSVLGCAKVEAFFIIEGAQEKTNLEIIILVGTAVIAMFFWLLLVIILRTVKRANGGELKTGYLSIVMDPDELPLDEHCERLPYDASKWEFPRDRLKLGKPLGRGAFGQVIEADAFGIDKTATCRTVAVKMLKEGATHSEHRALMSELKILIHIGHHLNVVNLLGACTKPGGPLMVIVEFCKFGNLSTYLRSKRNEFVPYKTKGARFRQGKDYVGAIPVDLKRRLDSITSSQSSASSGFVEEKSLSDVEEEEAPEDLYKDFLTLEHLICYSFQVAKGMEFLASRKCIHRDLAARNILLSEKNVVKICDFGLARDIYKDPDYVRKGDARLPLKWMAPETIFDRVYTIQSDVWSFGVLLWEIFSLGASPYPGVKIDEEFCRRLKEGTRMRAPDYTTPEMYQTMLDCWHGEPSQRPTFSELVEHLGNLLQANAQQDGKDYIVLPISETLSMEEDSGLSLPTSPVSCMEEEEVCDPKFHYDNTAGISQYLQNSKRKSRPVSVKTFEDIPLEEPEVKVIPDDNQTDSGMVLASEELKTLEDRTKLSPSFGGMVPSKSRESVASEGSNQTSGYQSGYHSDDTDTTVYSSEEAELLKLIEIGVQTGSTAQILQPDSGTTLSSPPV
Hepatocyte growth factor receptor, sequence (P08581 whole entry): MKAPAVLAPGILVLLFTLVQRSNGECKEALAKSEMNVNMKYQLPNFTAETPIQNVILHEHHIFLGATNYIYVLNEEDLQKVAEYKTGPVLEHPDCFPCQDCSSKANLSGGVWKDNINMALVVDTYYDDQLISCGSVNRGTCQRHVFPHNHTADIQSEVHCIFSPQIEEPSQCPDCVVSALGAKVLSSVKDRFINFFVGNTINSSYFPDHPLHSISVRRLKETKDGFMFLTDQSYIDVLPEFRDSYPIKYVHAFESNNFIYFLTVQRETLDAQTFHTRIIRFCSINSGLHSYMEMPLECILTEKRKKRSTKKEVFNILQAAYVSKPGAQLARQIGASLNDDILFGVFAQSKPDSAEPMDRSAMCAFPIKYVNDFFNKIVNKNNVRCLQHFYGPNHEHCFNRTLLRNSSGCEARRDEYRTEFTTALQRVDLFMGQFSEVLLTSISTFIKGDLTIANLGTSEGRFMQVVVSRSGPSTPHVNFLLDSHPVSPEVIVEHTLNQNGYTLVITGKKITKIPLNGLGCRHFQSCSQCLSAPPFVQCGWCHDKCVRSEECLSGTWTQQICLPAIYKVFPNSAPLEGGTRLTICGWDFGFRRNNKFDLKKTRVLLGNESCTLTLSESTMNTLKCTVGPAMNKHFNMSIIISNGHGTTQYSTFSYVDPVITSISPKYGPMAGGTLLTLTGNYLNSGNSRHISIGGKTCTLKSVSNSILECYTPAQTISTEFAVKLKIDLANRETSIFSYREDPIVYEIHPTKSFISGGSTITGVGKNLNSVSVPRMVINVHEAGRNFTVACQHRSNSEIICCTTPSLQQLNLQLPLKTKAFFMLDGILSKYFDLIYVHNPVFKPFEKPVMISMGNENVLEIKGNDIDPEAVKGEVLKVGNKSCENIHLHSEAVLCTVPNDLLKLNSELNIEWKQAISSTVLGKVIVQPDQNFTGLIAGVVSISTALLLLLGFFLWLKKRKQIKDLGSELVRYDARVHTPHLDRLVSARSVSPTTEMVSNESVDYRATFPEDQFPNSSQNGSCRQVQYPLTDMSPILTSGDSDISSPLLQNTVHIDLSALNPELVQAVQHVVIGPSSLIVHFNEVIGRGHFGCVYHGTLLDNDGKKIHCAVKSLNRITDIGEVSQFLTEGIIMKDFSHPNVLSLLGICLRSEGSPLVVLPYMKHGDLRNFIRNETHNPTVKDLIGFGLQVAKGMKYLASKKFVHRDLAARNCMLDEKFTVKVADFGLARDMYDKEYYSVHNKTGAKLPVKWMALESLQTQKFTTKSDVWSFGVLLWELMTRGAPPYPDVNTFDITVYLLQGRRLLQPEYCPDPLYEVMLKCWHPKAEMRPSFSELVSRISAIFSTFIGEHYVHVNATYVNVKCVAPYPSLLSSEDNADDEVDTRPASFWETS

| SMILES | IC50 [1] [µM] | IC50 [2] [µM] | IC50 [3] [µM] | IC50 [4] [µM] | IC50 [5] [µM] | inhibition of growth at 10 µM [10] [%] | inhibition of growth at 10 µM [11] [%] | inhibition of growth at 10 µM [12] [%] | inhibition of growth at 10 µM [13] [%] | inhibition of growth at 10 µM [14] [%] | other results |
| --- | --- | --- | --- | --- | --- | --- | --- | --- | --- | --- | --- |
| C[C@@H](Oc1cc(-c2cnn(C3CCNCC3)c2)cnc1N)c1c(Cl)ccc(F)c1Cl [CRIZOTINIB] | 0.013 | 0.022 | 2.24 | 9.79 | 2.45 | – | – | – | – | – | IC50 [6]: 0.134 µM; IC50 [7]: 0.254 µM; IC50 [8]: 0.045 µM; IC50 [9]: 0.321 µM |
| COc1ccc2c(OCc3nnc4sc(-c5ccc6[nH]cnc6c5)nn34)ccnc2c1 | 3.17 | 1.02 | – | – | – | – | – | – | – | – | – |
| COc1ccc(Cc2nnc3sc(-c4ccccc4OC)nn23)cc1 | – | – | – | – | – | 10.4 | 8.2 | 35.7 | 57.7 | 15.5 | – |
| COc1ccc(Cc2nnc3sc(-c4cc5ccccc5[nH]4)nn23)cc1 | – | – | – | – | – | 6.08 | 0.64 | 14.9 | 55.1 | 12.3 | IC50 [15]: 0.19 µM; IC50 [16]: 3.33 µM; inhibition [17]: 17.8% |
| COc1ccc2c(OCc3nnc4sc(-c5cc6ccccc6[nH]5)nn34)ccnc2c1 | 0.506 | 1.17 | 2.06 | 2.97 | 2.24 | – | – | – | – | – | – |
| Fc1ccccc1-c1cn2c(COc3ccc4c(c3)OCO4)nnc2s1 | – | – | – | – | – | 20.1 | 4.73 | 45.4 | 19.4 | 12.4 | – |

From ChEMBL document CHEMBL4138221, “Discovery, optimization and biological evaluation for novel c-Met kinase inhibitors” (Eur J Med Chem, 2018)
